≈ marks a conversion by molar mass, not a printed value.
How the values were obtained:
[1] = system: Saccharomyces cerevisiae; assay: Antifungal activity against Saccharomyces cerevisiae AD1-8u(-) after 48 hrs; type: functional
Outline: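 Growth inhibition of transporter-deleted control S. cerevisiae AD1-8u− over […]; 10^4 cells grown in YEPD for 48 h at 30 °C. OD600 was read and growth without inhibitor was set as 100%. MIC80 is the concentration cutting growth by 80%. Means ± SD from three independent experiments.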

[2] = system: Candida albicans; assay: Inhibition of Candida albicans CDR1 expressed in Saccharomyces cerevisiae AD assessed as ratio of MIC80 of compound in combinantion with fluconazole to MIC80 of compound alone for Saccharomyces cerevisiae AD by checkerboard method
Outline: (§1)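 CLSI checkerboard in YEPD: 10^4 cells per well, grown 48 h at 30 °C, OD read. Fluconazole 0.15−800 μM was crossed with inhibitor 0.15−800 μM. Run on control AD1-8u− and on strains overexpressing CaCdr1p or CaMdr1p. FIC of each agent = MIC in combination / MIC alone; FICI = sum of both FICs.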

[3] = system: Candida albicans; assay: Inhibition of Candida albicans CDR1 expressed in Saccharomyces cerevisiae AD assessed as potentiation of fluconazole-induced antifungal activity against Saccharomyces cerevisiae AD by checkerboard method; outline: as §1
[4] = system: Saccharomyces cerevisiae; assay: Antifungal activity against Saccharomyces cerevisiae AD over-expressing Candida albicans CDR1 transporter after 48 hrs; type: functional
Outline: (§2)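 S. cerevisiae AD1-8u− derivative overexpressing the transporter, grown in YEPD at 30 °C. Cells (10^4) incubated 48 h at 30 °C with a range of inhibitor concentrations […]; growth read as OD600. Growth without inhibitor taken as 100%; MIC80 is the concentration decreasing growth by 80%. Means ± SD of three independent experiments.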

[5] = system: Candida albicans; assay: Inhibition of Candida albicans CDR1 expressed in Saccharomyces cerevisiae AD assessed as ratio of MIC80 of fluconazole in combinantion with compound to MIC80 of fluconazole alone for Saccharomyces cerevisiae AD by checkerboard method; outline: as §1
[6] = system: Saccharomyces cerevisiae; assay: Potentiation of fluconazole-induced antifungal activity against Saccharomyces cerevisiae AD1-8u(-) by checkerboard method; type: functional; outline: as §1
[7] = system: Saccharomyces cerevisiae; assay: Resistance index, ratio of MIC80 for Saccharomyces cerevisiae AD over-expressing Candida albicans CDR1 to MIC80 for Saccharomyces cerevisiae AD1-8u(-); type: functional
Outline: (§3)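 MIC80 of the transporter-overexpressing strain and the AD1-8u− control strain each measured after 48 h growth at 30 °C over 0.15−80 μM inhibitor, read by OD600. MIC80 is the concentration cutting growth by 80% versus the no-inhibitor control. Resistance index = overexpressing-strain MIC80 divided by control-strain MIC80.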

[8] = system: Candida albicans; assay: Inhibition of Candida albicans MDR1 expressed in Saccharomyces cerevisiae AD assessed as ratio of MIC80 of fluconazole in combinantion with compound to MIC80 of fluconazole alone for Saccharomyces cerevisiae AD by checkerboard method; outline: as §1
[9] = system: Saccharomyces cerevisiae; assay: Potentiation of fluconazole-induced antifungal activity against Saccharomyces cerevisiae AD1-8u(-) assessed as ratio of MIC80 of compound in combinantion with fluconazole to MIC80 of compound alone by checkerboard method; type: functional; outline: as §1
[10] = system: Saccharomyces cerevisiae; assay: Potentiation of fluconazole-induced antifungal activity against Saccharomyces cerevisiae AD1-8u(-) assessed as as ratio of MIC80 of fluconazole in combinantion with compound to MIC80 of fluconazole alone by checkerboard method; type: functional; outline: as §1
[11] = system: Candida albicans; assay: Inhibition of Candida albicans MDR1 expressed in Saccharomyces cerevisiae AD assessed as potentiation of fluconazole-induced antifungal activity against Saccharomyces cerevisiae AD by checkerboard method; outline: as §1
[12] = system: Candida albicans; assay: Inhibition of Candida albicans CDR1 transporter expressed in Saccharomyces cerevisiae AD cells assessed as nile red accumulation at 70 uM after 30 mins by flow cytometric analysis relative to control; type: cell-based; parameters: Activity: scale not given: the % may be the effect or the level left
Outline: (§4)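 S. cerevisiae AD strains overexpressing CaCdr1p (AD-CDR1) or CaMdr1p (AD-MDR1) were grown at 30 °C from OD600 0.1 to 0.25. They were resuspended as a 5% suspension in YEPD:water 1:2. Nile Red (7 μM final) was given ± inhibitor (70 μM) for 30 min at 30 °C. Accumulation was read by flow cytometry on 10 000 cells. Means ± SD, three independent experiments.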

[13] = system: Saccharomyces cerevisiae; assay: Resistance index, ratio of MIC80 for Saccharomyces cerevisiae AD over-expressing Candida albicans MDR1 to MIC80 for Saccharomyces cerevisiae AD1-8u(-); type: functional; outline: as §3
[14] = system: Candida albicans; assay: Inhibition of Candida albicans MDR1 expressed in Saccharomyces cerevisiae AD assessed as ratio of MIC80 of compound in combinantion with fluconazole to MIC80 of compound alone for Saccharomyces cerevisiae AD by checkerboard method; outline: as §1
[15] = system: Candida albicans; assay: Inhibition of Candida albicans MDR1 transporter expressed in Saccharomyces cerevisiae AD cells assessed as nile red dye accumulation at 70 uM after 30 mins by flow cytometric analysis relative to control; type: cell-based; parameters: Activity: scale not given: the % may be the effect or the level left; outline: as §4
[16] = system: Saccharomyces cerevisiae; assay: Antifungal activity against Saccharomyces cerevisiae AD over-expressing Candida albicans MDR1 transporter after 48 hrs; type: functional; outline: as §2

Compound | MIC80 [1] [µM] | Ratio [2] | fractional inhibitory concentration index (FICI) [3] | MIC80 [4] [µM] | Ratio [5] | fractional inhibitory concentration index (FICI) [6] | Ratio [7] | Ratio [8] | Ratio [9] | Ratio [10] | fractional inhibitory concentration index (FICI) [11] | Activity [12] [%] | Ratio [13] | Ratio [14] | Activity [15] [%] | MIC80 [16] [µM]
CC(=O)O[C@H]1[C@@H](OC(C)=O)C(C)(C)/C=C/[C@@](C)(O)C(=O)[C@@]2(O)C[C@@](C)(OC(C)=O)[C@H](OC(C)=O)[C@@H]2[C@H]2OC(=O)CC[C@@]2(OC(C)=O)[C@@H]1OC(=O)C(C)C | 682 (≈ 515 µg/mL) | 1 | 2 | 711 (≈ 537 µg/mL) | 1 | 2 | 1.04 | 0.5 | 1 | 1 | 1 | 85 | 1.01 | 0.5 | 79 | 691 (≈ 522 µg/mL)
C=C1[C@@H](OC(C)=O)[C@H]2[C@@H](OC(=O)COC(=O)c3ccccc3)[C@](C)(OC(C)=O)C[C@]2(O)C(=O)[C@@H](C)/C=C/C(C)(C)[C@H](OC(C)=O)[C@H](OC(C)=O)[C@H]1OC(=O)C(C)C | 324 (≈ 259 µg/mL) | 1 | 1.2 | 416 (≈ 333 µg/mL) | 0.2 | 2 | 1.2 | 1 | 1 | 1 | 2 | 92 | 1.2 | 1 | – | 411 (≈ 329 µg/mL)
C=C1[C@@H](OC(=O)C(C)CC)[C@H]2[C@@H](O)[C@](C)(OC(C)=O)C[C@]2(O)C(=O)[C@@H](C)/C=C/C(C)(C)[C@H](OC(C)=O)[C@H](OC(C)=O)[C@H]1OC(=O)c1ccccc1 (some centres not stated) | 719 (≈ 514 µg/mL) | 0.5 | 1.5 | 681 (≈ 487 µg/mL) | 1 | 2 | 0.9 | 1 | 1 | 1 | 2 | 64 | 0.87 | 1 | 65 | 629 (≈ 450 µg/mL)
C=C1[C@@H](OC(C)=O)[C@H]2[C@@H](OC(=O)c3ccccc3)[C@@H](C)C[C@]2(O)[C@H](O)[C@H](C)/C=C/C(C)(C)C(=O)[C@H](OC(=O)C(C)C)[C@H]1OC(C)=O | 792 (≈ 509 µg/mL) | 1 | 2 | 710 (≈ 456 µg/mL) | 1 | 2 | 0.9 | 1 | 1 | 1 | 2 | – | 0.85 | 1 | 74 | 679 (≈ 436 µg/mL)
